Data set [1] concerns HCT-116. The data set can be described thus: Induction of apoptosis in human HCT116 cells assessed as late apoptotic cells at 2 ug/ml after 48 hrs by Annexin V-FITC/propidium iodide staining based flow cytometry (reference value: 3.6%). In kind it is functional. (In general: A flow cytometer gives signals particle by particle.)
The test system of data set [2] is HCT-116. The data set can be described thus: Increase in ERK phosphorylation in human HCT116 cells cytoplasmic extract at 0.3125 to 2.5 ug/ml after 48 hrs by Western blot method. In kind it is cell-based. The procedure, abridged: (§1)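 HCT-116 cells treated at 0–2.5 μg/mL, then split into cytoplasmic and nuclear extracts for Western blotting. The cytoplasmic fraction was probed for cleaved PARP, cleaved caspase-3, phospho-ERK and survivin, with α-tubulin as loading control. The nuclear fraction was probed for HDAC1, with histone H3 as loading control.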
In general terms: A western blot detects proteins with antibodies after separation by electrophoresis.

The test system of the next data set is HT-29. Nature of the data set: (§2) Cytotoxicity against human HT-29 cells assessed as reduction in cell viability after 48 hrs by MTT assay. In kind it is functional, cell-based. An outline of the steps:
(§3)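 MTT viability assay over a compound concentration series in colorectal carcinoma cells; IC50 taken from dose–response curves. Mean ± SD of three separate experiments.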
For orientation: Formazan colour is commonly taken as a measure of viable cells.

Data set [3] in a line: as §2. In kind it is functional, cell-based. The note with it: HT-29, 48 h. The procedure, abridged:
as §3

Data set [4] relates to HCT-116. The data set can be described thus: Induction of apoptosis in human HCT116 cells assessed as necrotic cells at 10 ug/ml after 48 hrs by Annexin V-FITC/propidium iodide staining based flow cytometry (reference value: 1.3%). In kind it is functional.
Data set [5] has as its system HCT-116. The data set can be described thus: Induction of apoptosis in human HCT116 cells assessed as early apoptotic cells at 5 ug/ml after 48 hrs by Annexin V-FITC/propidium iodide staining based flow cytometry (reference value: 3.7%). The class given is functional.
Data set [6] has as its system HCT-116. Nature of the data set: Induction of apoptosis in human HCT116 cells assessed as late apoptotic cells at 5 ug/ml after 48 hrs by Annexin V-FITC/propidium iodide staining based flow cytometry (reference value: 3.6%). In kind it is functional.
For data set [7], the system named is HCT-116. Nature of the data set: Induction of apoptosis in human HCT116 cells cytoplasmic extract assessed as increase in cleaved PARP expression at 0.3125 to 2.5 ug/ml after 48 hrs by Western blot method. The class given is functional, cell-based. An outline of the steps: as §1
Data set [8] deals with HCT-116. Nature of the data set: Antitumor activity against human HCT116 cells xenografted in BALB/c nude mouse assessed as inhibition of tumor weight at 20 mg/kg, ip administered every other day for 14 days. The class given is functional, organism-based. An outline of the steps:
(§4)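 HCT-116 cells implanted subcutaneously in the flanks of nude mice. Compound given intraperitoneally at 20 mg/kg every other day for 14 days; controls got vehicle. Tumour volume measured per animal at set time points, and tumours excised at study end; mean ± SD, n = 10 per group.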

The test system of data set [9] is HCT-116. Nature of the data set: Antitumor activity against human HCT116 cells xenografted in BALB/c nude mouse assessed as inhibition of tumor volume at 20 mg/kg, ip administered every other day for 14 days. In kind it is functional, organism-based. The procedure, abridged:
as §4

Data set [10] concerns HCT-116. Nature of the data set: Induction of apoptosis in human HCT116 cells assessed as necrotic cells at 1 ug/ml after 48 hrs by Annexin V-FITC/propidium iodide staining based flow cytometry (reference value: 1.3%). The class given is functional.
Data set [11] can be described thus: (§5) Cytotoxicity against human HCT116 cells assessed as reduction in cell viability after 48 hrs by MTT assay. The class given is functional, cell-based. The note with it: HCT-116, 48 h. The procedure, abridged: as §3
The subject of data set [12] is HCT-116. Described as §5. The class given is functional, cell-based. An outline of the steps:
as §3

Data set [13] has as its system HCT-116. Nature of the data set: Induction of apoptosis in human HCT116 cells assessed as early apoptotic cells at 10 ug/ml after 48 hrs by Annexin V-FITC/propidium iodide staining based flow cytometry (reference value: 3.7%). In kind it is functional.
The subject of data set [14] is HCT-116. The data set can be described thus: Induction of apoptosis in human HCT116 cells assessed as late apoptotic cells at 0.5 ug/ml after 48 hrs by Annexin V-FITC/propidium iodide staining based flow cytometry (reference value: 3.6%). The class given is functional.
Data set [15] concerns HCT-116. Nature of the data set: Induction of apoptosis in human HCT116 cells assessed as necrotic cells at 5 ug/ml after 48 hrs by Annexin V-FITC/propidium iodide staining based flow cytometry (reference value: 1.3%). The class given is functional.
Data set [16] concerns HCT-116. The data set can be described thus: Induction of apoptosis in human HCT116 cells assessed as late apoptotic cells at 1 ug/ml after 48 hrs by Annexin V-FITC/propidium iodide staining based flow cytometry (reference value: 3.6%). The class given is functional.
The subject of data set [17] is HCT-116. Nature of the data set: Induction of apoptosis in human HCT116 cells cytoplasmic extract assessed as increase in cleaved caspase-3 expression at 0.3125 to 2.5 ug/ml after 48 hrs by Western blot method. In kind it is functional, cell-based. The procedure, abridged:
as §1

Data set [18] concerns HCT-116. Nature of the data set: Induction of apoptosis in human HCT116 cells assessed as necrotic cells at 2 ug/ml after 48 hrs by Annexin V-FITC/propidium iodide staining based flow cytometry (reference value: 1.3%). In kind it is functional.
Data set [19] relates to HCT-116. Nature of the data set: Antiproliferative activity against human HCT116 cells at 2.5 ug/ml by light microscopic method. In kind it is functional, cell-based. The procedure, abridged:
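HCT-116 cells grown at relatively high density, untreated or compound-treated, then viewed by light microscopy at 10× magnification.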

Data set [20] concerns HCT-116. The data set can be described thus: Induction of apoptosis in human HCT116 cells assessed as early apoptotic cells at 2 ug/ml after 48 hrs by Annexin V-FITC/propidium iodide staining based flow cytometry (reference value: 3.7%). In kind it is functional.
For data set [21], the system named is HCT-116. Nature of the data set: Induction of apoptosis in human HCT116 cells after 48 hrs by Annexin V-FITC/propidium iodide staining based flow cytometry. The class given is functional, cell-based.
The subject of data set [22] is HCT-116. Nature of the data set: Induction of apoptosis in human HCT116 cells assessed as late apoptotic cells at 10 ug/ml after 48 hrs by Annexin V-FITC/propidium iodide staining based flow cytometry (reference value: 3.6%). The class given is functional.
Data set [23] has as its system HCT-116. The data set can be described thus: Induction of apoptosis in human HCT116 cells cytoplasmic extract assessed as decrease in survivin expression at 0.3125 to 2.5 ug/ml after 48 hrs by Western blot method. The class given is functional, cell-based. The procedure, abridged:
as §1

The subject of data set [24] is HCT-116. The data set can be described thus: Induction of apoptosis in human HCT116 cells assessed as early apoptotic cells at 1 ug/ml after 48 hrs by Annexin V-FITC/propidium iodide staining based flow cytometry (reference value: 3.7%). The class given is functional.
Data set [25] concerns HCT-116. The data set can be described thus: Induction of apoptosis in human HCT116 cells assessed as necrotic cells at 0.5 ug/ml after 48 hrs by Annexin V-FITC/propidium iodide staining based flow cytometry (reference value: 1.3%). The class given is functional.
Another data set has as its system Mus musculus. Nature of the data set: Toxicity in BALB/c mouse xenografted with human HCT116 cells assessed as change in body weight at 20 mg/kg, ip administered every other day for 14 days. The note with it: in vivo, 336 h. The class given is organism-based, HCT-116.
Data set [26] in a line: Downregulation of HDAC1 expression in human HCT116 cells nuclear extract at >0.625 ug/ml after 48 hrs by Western blot method. The note with it: HCT-116. In kind it is functional, cell-based. An outline of the steps: as §1
In data set [27] the test system is HCT-116. The data set can be described thus: Induction of apoptosis in human HCT116 cells assessed as early apoptotic cells at 0.5 ug/ml after 48 hrs by Annexin V-FITC/propidium iodide staining based flow cytometry (reference value: 3.7%). The class given is functional.

Active and inactive are the calls of the source. The calls are words filed in the database; no cut-off is given here.

What is called IC50 is the concentration that inhibits the measured activity by half. Regarding `C=C1C(=O)[C@]23[C@H](O)C[C@@H]4C(C)(C)CCC[C@]45CO[C@](O)(C[C@@H]1[C@H]2O)[C@@H]53` [PSEUDOIRRORATIN A], the Activity in the data set with HCT-116 [1] was 27.8%; in the data set with HT-29, “Dose-dependent effect”; in the data set with HCT-116 [4], 13.8%; with HCT-116 [5], 26.2%; with HCT-116 [6], 24.7%; with HCT-116 [10], 11.1%. Also, the Activity entry with HCT-116 [12] was “Dose-dependent effect”; in the data set on HCT-116 [13], 33.9%; with HCT-116 [14], 5.3%; in the data set on HCT-116 [15] it was 21.1%; in the data set with HCT-116 [16], 17%; with HCT-116 [18] it was 14.7%. Besides, the Activity was 18.3% in the data set on HCT-116 [20]; “Dose-dependent effect” in the data set on HCT-116 [21]; 30.2% in the data set with HCT-116 [22]; 10% in the data set on HCT-116 [24]; 3.1% in the data set with HCT-116 [25]; “Non-Toxic” with Mus musculus. The Activity in the data set on HCT-116 [27] amounted to 8.5%. Besides, the result in the data set with HCT-116 [2], in the data set with HCT-116 [7], in the data set on HCT-116 [8], in the data set with HCT-116 [9], in the data set on HCT-116 [17] and in the data set on HCT-116 [19] was Active. Further, the outcome (with HCT-116 [23]; in [26]) was Active. For the same compound, the IC50 was 5.9 µM in data set [3] and 4.9 µM in [11].
Consider `C=C1C(=O)[C@@]23[C@H](O)C[C@@H]4C(C)(C)CCC[C@@]4(COC(C)=O)[C@@H]2[C@@H](O)C[C@@H]1[C@H]3O` [FLEXICANLIN A], for which the Activity result is “Dose-dependent effect” in the data set on HT-29, “Dose-dependent effect” with HCT-116 [12] and “Non-Toxic” in the data set with Mus musculus. Moreover, the values for the 50% inhibitory concentration (IC50) in data set [3] and in data set [11] were 10.5 µM and 7.3 µM, respectively. In the data set with HCT-116 [19], the result was Active.

Source of the values: ChEMBL document CHEMBL3877339, “Efficient Semisynthesis of (-)-Pseudoirroratin A from (-)-Flexicaulin A and Assessment of Their Antitumor Activities” (ACS Med Chem Lett, 2017).
